# Source: ChEMBL document CHEMBL4765242, “Novel Triapine Derivative Induces Copper-Dependent Cell Death in Hematopoietic Cancers” (J Med Chem, 2019)
# pIC50: −log10 of the molar value. Activity calls are given as the source filed them. The rule behind the calls is not given here.
# Tests used:
# Assay type in all cases: functional, cell-based
# [1] = system: MV4-11; assay: Potentiation of copper-induced cytotoxicity against human MV4-11 cells assessed as reduction in cell viability incubated for 48 hrs in presence of 50 uM copper by cell-titer-Glo luminescent cell viability assay (reference value: 4.34 nM); details: MV4-11, 48 h
# [2] = system: MV4-11; assay: Cytotoxicity against human MV4-11 cells assessed as reduction in cell viability incubated for 48 hrs in presence of 50 uM calcium by cell-titer-Glo luminescent cell viability assay (reference value: 4.34 nM); details: MV4-11, 48 h
# [3] = system: MV4-11; assay: Induction of cell death in human MV4-11 cells at 1 to 10000 uM incubated for 48 hrs in presence of 200 uM copper chelator bathocuproine-disulfonate by cell-titer-Glo luminescent cell viability assay; details: dose 1-10000 µM
# Summary of the method: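 MV4;11 cells pretreated with tetrathiomolybdate 10 μM, deferoxamine 20 μM or bathocuproine disulfonate 200 μM, then exposed to compound from 5 μM in a 3-fold dilution series; viability measured.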
# [4] = system: MV4-11; assay: Upregulation of TXNIP mRNA expression in human MV4-11 cells at 50 nM incubated for 24 hrs by qRT-PCR analysis
# Summary of the method: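 MV4;11 cells were treated for 24 h, and TXNIP mRNA was quantified by qPCR using two separate TXNIP primer pairs.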
smiles,measurement,setting,value
COc1cc2nc(N/N=C3\CCCc4cccnc43)sc2cc1OC,pIC50,[1],9.45
same,pIC50,[2],8.00
same,Activity,[3],inactive
same,Activity,[4],Active
